Test results from ChEMBL document CHEMBL3286204, “Lignans from the fruit of Schisandra glaucescens with antioxidant and neuroprotective properties” (J Nat Prod, 2014).
Activity calls are given as the source filed them. The rule behind the calls is not given here.

Columns and labels:
[1] = target: Amyloid-beta precursor protein (Homo sapiens) (UniProt P05067); assay: Neuroprotective activity against amyloid beta (25 to 35)-induced cell death in human SH-SY5Y cells assessed as cell viability at 0.08 uM after 24 hrs by MTT assay relative to control; type: functional, cell-based
[2] = target: Amyloid-beta precursor protein (Homo sapiens) (UniProt P05067); assay: Neuroprotective activity against amyloid beta (25 to 35)-induced cell death in human SH-SY5Y cells assessed as cell viability at 2 uM after 24 hrs by MTT assay relative to control; type: functional, cell-based
[3] = target: Amyloid-beta precursor protein (Homo sapiens) (UniProt P05067); assay: Neuroprotective activity against amyloid beta (25 to 35)-induced cell death in human SH-SY5Y cells assessed as cell viability at 10 uM after 24 hrs by MTT assay relative to control; type: functional, cell-based
[4] = Antioxidant activity assessed as reduction of TPTZ-Fe3+ to TPTZ-Fe2+ at 0.15 to 1.5 mM after 5 mins by FRAP assay; type: functional
[5] = target: Amyloid-beta precursor protein (Homo sapiens) (UniProt P05067); assay: Neuroprotective activity against amyloid beta (25 to 35)-induced cell death in human SH-SY5Y cells assessed as cell viability at 0.4 uM after 24 hrs by MTT assay relative to control; type: functional, cell-based
[6] = system: Radical scavenging activity; assay: Antioxidant activity assessed as 150 uM DPPH free radical scavenging activity under dark condition after 30 mins by microplate reader analysis; type: functional
How it was run: (§1)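 Compounds at final 6.25, 12.5, 25, 50, 75 and 100 μM mixed with DPPH (final 150 or 300 μM) in EtOH containing 5% DMSO; EtOH/5% DMSO control. A517 read at steady state after 30 min at room temperature in the dark. Triplicate tests averaged.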

[7] = system: Radical scavenging activity; assay: Antioxidant activity assessed as 300 uM DPPH free radical scavenging activity under dark condition after 30 mins by microplate reader analysis; type: functional; how it was run: as §1
[8] = Antioxidant activity assessed as reduction of TPTZ-Fe3+ to TPTZ-Fe2+ after 5 mins by FRAP assay; type: functional
How it was run: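 Working reagent prepared fresh from TPTZ solution, TPTZ diluent and detective buffer (1:10:1 v/v), prewarmed to 37 °C. Samples at 0.15–1.5 mM (5 μL) mixed with 180 μL reagent and held 5 min at 37 °C, then A593 read. Activity expressed as FeSO4 equivalents from a FeSO4 standard curve (0.15–5.00 mM).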

Amyloid-beta precursor protein (Homo sapiens), sequence (P05067 whole entry): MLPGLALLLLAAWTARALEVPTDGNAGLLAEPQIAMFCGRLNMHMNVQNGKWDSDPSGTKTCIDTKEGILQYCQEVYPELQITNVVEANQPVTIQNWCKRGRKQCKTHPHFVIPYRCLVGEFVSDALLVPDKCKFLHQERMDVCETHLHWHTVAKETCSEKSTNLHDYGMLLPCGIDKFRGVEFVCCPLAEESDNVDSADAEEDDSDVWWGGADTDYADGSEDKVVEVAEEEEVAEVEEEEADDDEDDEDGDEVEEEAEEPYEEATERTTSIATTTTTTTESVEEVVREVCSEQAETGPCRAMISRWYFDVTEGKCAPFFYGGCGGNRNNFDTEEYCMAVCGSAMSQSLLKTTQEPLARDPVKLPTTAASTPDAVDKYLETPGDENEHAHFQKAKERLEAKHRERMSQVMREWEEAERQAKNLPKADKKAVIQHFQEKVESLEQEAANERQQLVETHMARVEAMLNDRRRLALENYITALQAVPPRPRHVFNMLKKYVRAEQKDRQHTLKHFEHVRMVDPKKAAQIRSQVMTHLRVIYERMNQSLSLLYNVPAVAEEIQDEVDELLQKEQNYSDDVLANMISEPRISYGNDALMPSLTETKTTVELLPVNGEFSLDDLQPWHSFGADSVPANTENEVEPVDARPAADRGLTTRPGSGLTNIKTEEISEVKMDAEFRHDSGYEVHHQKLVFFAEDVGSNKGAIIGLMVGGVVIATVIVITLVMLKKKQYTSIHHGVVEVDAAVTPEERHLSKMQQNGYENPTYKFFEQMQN

| Molecule | Activity [1] [%] | Activity [2] [%] | Activity [3] [%] | Activity [4] | Activity [5] [%] | IC50 [6] [µM] | IC50 [7] [µM] | Activity [8] |
| --- | --- | --- | --- | --- | --- | --- | --- | --- |
| COc1ccc([C@H]2c3cc4c(cc3C[C@@H](C)[C@@H]2C)OCO4)cc1OC | 57.4 | 59.8 | 58.7 | inactive | 58.2 | – | – | – |
| OC[C@H](Cc1ccc2c(c1)OCO2)[C@H](CO[C@@H]1O[C@H](CO)[C@@H](O)[C@H](O)[C@H]1O)Cc1ccc2c(c1)OCO2 | 65 | 63.1 | 65.2 | inactive | 64 | – | – | – |
| O=C1O[C@H]([C@@H](O)CO)C(O)=C1O [ASCORBIC ACID] | 54.1 | 58.5 | 58 | – | 55.6 | 24.7 | 59.3 | – |
| COc1cc(C[C@H](C)[C@H](C)Cc2ccc3c(c2)OCO3)ccc1O [AUSTROBAILIGNAN 6] | 57 | 61.8 | 64.4 | – | 61.5 | 33.2 | 75.1 | Dose-dependent effect |
| VITAMIN E | – | – | – | – | – | 26.9 | 62.1 | – |
| COc1cc([C@H]2O[C@H](c3ccc4c(c3)OCO4)[C@@H](C)[C@H]2C)ccc1O | – | – | – | – | – | 23.3 | 44.5 | Dose-dependent effect |
| COc1cc([C@H]2c3cc4c(cc3C[C@@H](C)[C@@H]2C)OCO4)ccc1O | 57.7 | 60.5 | 60.5 | – | 59.9 | 181 | 360 | Dose-dependent effect |
| OC[C@H](Cc1ccc2c(c1)OCO2)[C@H](CO[C@@H]1O[C@H](CO[C@@H]2O[C@@H](CO)[C@H](O)[C@H]2O)[C@@H](O)[C@H](O)[C@H]1O)Cc1ccc2c(c1)OCO2 | 58 | 62 | 58.3 | inactive | 59.2 | – | – | – |
| COc1ccc([C@H]2O[C@H](c3ccc4c(c3)OCO4)[C@@H](C)[C@H]2C)cc1OC | 58.2 | 58.6 | 60.4 | inactive | 58.1 | – | – | – |
| COc1ccc([C@H](OC(=O)c2ccc3c(c2)OCO3)[C@H](C)C(C)=O)cc1OC | – | – | – | inactive | – | – | – | – |
| Cc1c(C)c2c(c(C)c1O)CCC(C)(C(=O)O)O2 (stereo unspecified) | – | – | – | Active | – | – | – | – |
| COc1ccc(C(=O)O[C@@H](c2ccc3c(c2)OCO3)[C@H](C)C(C)=O)cc1OC | 58.3 | 68.9 | 66.8 | inactive | 65.4 | – | – | – |
| COc1cc(C[C@@H](C)[C@@H](C)Cc2ccc(O)c(OC)c2)ccc1O [MESODIHYDROGUAIARETIC ACID] | 62.2 | 69.2 | 68.3 | – | 63.8 | 15.7 | 34.6 | Dose-dependent effect |
| COc1ccc(C[C@@H](C)[C@@H](C)Cc2ccc3c(c2)OCO3)cc1OC | 58.1 | 61.1 | 61.9 | inactive | 62.2 | – | – | – |
| COc1cc([C@@H]2c3cc(OC)c(O)cc3C=C(C)[C@H]2C)ccc1O | 58.6 | 62.1 | 65.2 | – | 60.7 | 37.5 | 83.4 | Dose-dependent effect |
